Measurements pooled from the literature.
Each line is one published result; the experiments were not run side by side.

| Structure (SMILES) | tested on | assay | system | conditions | quantity | value |
| --- | --- | --- | --- | --- | --- | --- |
| Cc1ccc(-c2cc(C(F)(F)F)nn2-c2ccc(S(N)(=O)=O)cc2)cc1 | RAW264.7 | NO release, inhibitor, Griess | – | 10 µM, LPS-stimulated | inhibition | 35.2% |
| O=C1CC[C@@H](COc2ccc(C(=O)C(Cl)Cl)cc2[N+](=O)[O-])N1 | NCI-H1299 | cell growth or viability, MTT | – | 2.5 µM | inhibition | 94.7% |
| N#Cc1c(-c2ccc(Cl)cc2Cl)c(C(N)=S)c(N)n(N)c1=O | Enterobacter cloacae | microbial growth, well diffusion | ATCC23355 | 500 µg/mL | inhibition zone | 18 mm |
| Cn1cc2c3c1C(=O)C(NCCc1ccc(O)cc1)=CC3=[N+](C)CC2 | Babesia divergens | parasite growth, SYBR Green | – | 60 h, blood stage | IC50 | 12.2 nM |
| COc1cccc2c1C(=O)c1c(O)c3c(c(O)c1C2=O)C[C@@](O)(C(=O)CO)C[C@@H]3O[C@H]1C[C@H](N)[C@H](O)[C@H](C)O1 | NCI-H1299 | cell growth or viability, MTT | – | 2.5 µM | inhibition | 95.7% |
| CCCOc1ccc(/C=C/c2cc(OC)cc(OC)c2-c2cnnn2C(=O)NCCc2ccccc2)cc1 | RAW264.7 | NO release, inhibitor, Griess | – | 10 µM, LPS-stimulated | inhibition | 69.3% |
| CN(Cc1ccc(C2(C(F)(F)F)CC2)cc1)Cc1cccc2ccccc12 | Trichophyton mentagrophytes | microbial growth, disc diffusion | ATCC18748 | 0.512 µg/mL, 72 h | inhibition zone | ≥ 55 mm |
| C#CCOc1ccc(/C=C/c2cc(OC)cc(OC)c2-c2cnnn2C(=O)NCCc2ccccc2)cc1 | RAW264.7 | NO release, inhibitor, Griess | – | 10 µM, LPS-stimulated | inhibition | 50.4% |
| C=CC(=O)NC1CCN(c2ncc3ncnc(Nc4ccc(Oc5ccc6c(c5)ncn6C)c(C)c4)c3n2)CC1 | NCI-H1437 | cell growth or viability | – | – | EC50 | 4990 nM |
| N#Cc1ccc(Oc2ccc(C(=O)C(Cl)Cl)cc2[N+](=O)[O-])cc1 | NCI-H1299 | cell growth or viability, MTT | – | 2.5 µM | inhibition | 96.2% |
| CC#CCOc1ccc(/C=C/c2cc(OC)cc(OC)c2-c2cnnn2C(=O)NC(C)C)cc1 | RAW264.7 | NO release, inhibitor, Griess | – | 10 µM, LPS-stimulated | inhibition | 78.7% |
| CN(Cc1ccc(C(C)(C)C)cc1)Cc1cccc2ccccc12 | Trichophyton mentagrophytes | microbial growth, disc diffusion | ATCC18748 | 0.004 µg/mL, 72 h | inhibition zone | 34 mm |
